In brackets after ≈: the same amount, converted by molar mass.
Assays:
Assay type in all cases: functional
Burkholderia cenocepacia [1] = assay: Antimicrobial activity against Burkholderia cenocepacia 5007902 expressing beta-lactamase PenB4
Outline: (§1)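 MICs measured by broth microdilution and by Etest on clinical B. cenocepacia isolates grown for 18 h in Trypticase soy broth (30°C and 37°C). Susceptibility was read against CLSI guidelines.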

Burkholderia cenocepacia [2] = assay: Antimicrobial activity against Burkholderia cenocepacia 212 expressing beta-lactamase PenB3; outline: as §1
Burkholderia cenocepacia [3] = assay: Antimicrobial activity against Burkholderia cenocepacia 07-34 expressing beta-lactamase PenB1; outline: as §1
Burkholderia cenocepacia [4] = assay: Antimicrobial activity against Burkholderia cenocepacia 09-54 expressing beta-lactamase PenB2; outline: as §1
Escherichia coli [5] = assay: Antimicrobial activity against Escherichia coli TOP10 in presence of 4 ug/ml beta-lactamase inhibitor clavulanic acid
Outline: (§2)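 E. coli TOP10 host, either plain or carrying the pBK-CMV clone pBcSau13 with the B. cenocepacia 212 insert. MICs by broth microdilution and Etest, read against CLSI guidelines.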

Escherichia coli [6] = assay: Antimicrobial activity against Escherichia coli TOP10 harboring beta-lactamase PenB1
Outline: (§3)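 MICs by broth microdilution and Etest, interpreted per CLSI guidelines. Strains tested were host E. coli TOP10, and TOP10 carrying pBcSau13 (pBK-CMV vector, kanamycin-resistant) holding a Sau3AI fragment of B. cenocepacia 212 DNA that encodes PenB1.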

Burkholderia cenocepacia [7] = assay: Antimicrobial activity against Burkholderia cenocepacia 07-34 expressing beta-lactamase PenB1 in presence of 4 ug/ml beta-lactamase inhibitor clavulanic acid
Outline: (§4)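 Cultured in Trypticase soy broth at 30°C and 37°C for 18 h. MICs by broth microdilution and Etest, read against CLSI guidelines.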

Escherichia coli [8] = assay: Antimicrobial activity against Escherichia coli TOP10; outline: as §3
Escherichia coli [9] = assay: Antimicrobial activity against Escherichia coli TOP10 harboring beta-lactamase PenB1 in presence of 4 ug/ml beta-lactamase inhibitor clavulanic acid; outline: as §2
Burkholderia cenocepacia [10] = assay: Antimicrobial activity against Burkholderia cenocepacia 5007902 expressing beta-lactamase PenB4 in presence of 4 ug/ml beta-lactamase inhibitor clavulanic acid; outline: as §4
Burkholderia cenocepacia [11] = assay: Antimicrobial activity against Burkholderia cenocepacia 212 expressing beta-lactamase PenB3 in presence of 4 ug/ml beta-lactamase inhibitor clavulanic acid; outline: as §4
Burkholderia cenocepacia [12] = assay: Antimicrobial activity against Burkholderia cenocepacia 09-54 expressing beta-lactamase PenB2 in presence of 4 ug/ml beta-lactamase inhibitor clavulanic acid; outline: as §4

Row | SMILES | MIC (Burkholderia cenocepacia [1]) | MIC (Burkholderia cenocepacia [2]) | MIC (Burkholderia cenocepacia [3]) | MIC (Burkholderia cenocepacia [4]) | MIC (Escherichia coli [5]) | MIC (Escherichia coli [6]) | MIC (Burkholderia cenocepacia [7]) | MIC (Escherichia coli [8]) | MIC (Escherichia coli [9]) | MIC (Burkholderia cenocepacia [10]) | MIC (Burkholderia cenocepacia [11]) | MIC (Burkholderia cenocepacia [12])
1 | CO/N=C(\C(=O)N[C@@H]1C(=O)N2C(C(=O)[O-])=C(C[N+]3(C)CCCC3)CS[C@H]12)c1csc(N)n1 | 1 µg/mL (≈ 2.08 µM) | 64 µg/mL (≈ 133 µM) | 32 µg/mL (≈ 66.6 µM) | 64 µg/mL (≈ 133 µM) | – | – | – | – | – | – | – | –
2 | CC1(C)S[C@@H]2[C@H](NC(=O)[C@H](N)c3ccc(O)cc3)C(=O)N2[C@H]1C(=O)O [AMOXICILLIN] | 512 µg/mL (≈ 1400 µM) | 512 µg/mL (≈ 1400 µM) | 512 µg/mL (≈ 1400 µM) | 512 µg/mL (≈ 1400 µM) | 4 µg/mL | 512 µg/mL (≈ 1400 µM) | 512 µg/mL | 4 µg/mL (≈ 10.9 µM) | 16 µg/mL | 512 µg/mL | 512 µg/mL | 512 µg/mL
3 | C[C@H]1[C@H](NC(=O)/C(=N\OC(C)(C)C(=O)O)c2csc(N)n2)C(=O)N1S(=O)(=O)O [AZTREONAM] | 16 µg/mL (≈ 36.7 µM) | 512 µg/mL (≈ 1180 µM) | 4 µg/mL (≈ 9.19 µM) | 512 µg/mL (≈ 1180 µM) | – | 0.5 µg/mL (≈ 1.15 µM) | – | – | – | – | – | –
4 | CO/N=C(\C(=O)N[C@@H]1C(=O)N2C(C(=O)O)=C(COC(C)=O)CS[C@H]12)c1csc(N)n1 [CEFOTAXIME] | 4 µg/mL (≈ 8.78 µM) | 512 µg/mL (≈ 1120 µM) | 1 µg/mL (≈ 2.2 µM) | 512 µg/mL (≈ 1120 µM) | – | 0.25 µg/mL (≈ 0.549 µM) | – | 0.06 µg/mL (≈ 0.132 µM) | – | – | – | –
5 | CO[C@@]1(NC(=O)Cc2cccs2)C(=O)N2C(C(=O)O)=C(COC(N)=O)CS[C@@H]21 [CEFOXITIN] | 512 µg/mL (≈ 1200 µM) | 512 µg/mL (≈ 1200 µM) | 512 µg/mL (≈ 1200 µM) | 512 µg/mL (≈ 1200 µM) | – | 8 µg/mL (≈ 18.7 µM) | – | 8 µg/mL (≈ 18.7 µM) | – | – | – | –
